This is an account of results in ChEMBL document CHEMBL2380219, “Physalin A induces apoptotic cell death and protective autophagy in HT1080 human fibrosarcoma cells” (J Nat Prod, 2013).

Common to all, as to type: functional, cell-based
For test [1], the system named is HT-1080. In words: Induction of apoptosis in human HT1080 cells assessed as increase in PARP cleavage at 10 uM pretreated with 3MA for 1 hr prior to compound addition measured after 24 hrs by Western blotting analysis. Summed up: (§1)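 HT1080 cells pretreated 1 h with 1 mM 3MA or 1 nM rapamycin, then co-incubated with 10 μM for 24 h. Adherent and floating cells lysed in Hepes pH 7.4/Triton buffer. 12% SDS-PAGE, nitrocellulose, antibodies against Fas, FADD, caspase-8, caspase-3, PARP and ICAD, ECL detection. Densities normalized to β-actin; n = 3.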
For orientation: A western blot detects proteins with antibodies after separation by electrophoresis.

A further test concerns HepG2. Description: Cytotoxicity against human HepG2 cells assessed as growth inhibition after 24 hrs by MTT assay. Put shortly:
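Seeded 0.8 × 10^4 cells/well, cultured 24 h, then exposed to 0, 10, 20, 40 or 80 μM for 24 h (DMSO <0.05%) in RPMI 1640 or MEM with 10% FBS. Adherent lines rinsed with PBS, given MTT 2 h at 37 °C. Suspension lines (U937, HL60) given MTT 2 h, then centrifuged. Formazan dissolved in DMSO, A492 read. Inhibition % = (control − sample)/(control − blank) × 100.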

Test [2] deals with HT-1080. Description: Induction of apoptosis in human HT1080 cells assessed as procaspase-8 cleavage at 10 uM by Western blotting analysis. To be noted: TDE = time-dependent effect.
For test [3], the system named is HT-1080. In words: Induction of apoptosis in human HT1080 cells assessed as increase in procaspase-3 cleavage at 10 uM pretreated with 3MA for 1 hr prior to compound addition measured after 24 hrs by Western blotting analysis. Summed up:
as §1

Test [4] concerns HT-1080. In words: Induction of apoptosis in human HT1080 cells assessed as downregulation of ICAD at 10 uM pretreated with rapamycin for 1 hr prior to compound addition measured after 24 hrs by Western blotting analysis. Put shortly: as §1
In test [5] the test system is HT-1080. Description: Induction of apoptosis in human HT1080 cells assessed as upregulation of FADD protein expression at 10 uM pretreated with 3MA for 1 hr prior to compound addition measured after 24 hrs by Western blotting analysis. Put shortly: as §1

Structures are written as SMILES. Activity calls are given as the source filed them. The rule behind the calls is not given here.

Consider `C=C1C(=O)O[C@@H]2C[C@@]1(C)[C@@H]1C(=O)[C@]3(O)O[C@]14[C@@]2(C)OC(=O)[C@@]4(O)CC[C@H]1[C@H]3[C@H](O)C=C2CC=CC(=O)[C@@]21C` [PHYSALIN A], for which the result with HT-1080 [1], with HT-1080 [3] and with HT-1080 [5] was Active. Besides, the “growth inhibition (GI)” value in the test on HepG2 is “Dose-dependent effect”. For the same compound, the Activity entry in the test with HT-1080 [2] is “tde”. The outcome with HT-1080 [4] was inactive.
